Assay results taken from ChEMBL document CHEMBL1129737, “Mechanism of selective incorporation of the melanoma seeker 2-thiouracil into growing melanin” (1996).

Experiments:
[1] = test system: Mus musculus; test: Absorbance at 350 nM of a solution of melanosomes obtained by treatment in hot alkali from tumor after ip injection at 0 min of assay as a measure of pigment content of tissue; type: functional
[2] = test system: Mus musculus; test: Absorbance at 350 nM of a solution of melanosomes obtained by treatment in hot alkali from tumor after ip injection at 180 min of assay as a measure of pigment content of tissue; type: functional
[3] = species on record: Mus musculus; test: HPCL quantitation of resulting degradation product, pyrrole-2,3,5-tricarboxylic acid (PTCA) content after tumor isolation at 30 min of assay; type: functional, organism-based
Procedure, shortened: (§1)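 B16 tumours were grown s.c. in female C57Bl/6 mice, which were given 10 μCi [2-14C]TU two weeks later. At each time point, melanosomes were isolated by sucrose density gradient ultracentrifugation. 4 mg was oxidized with alkaline H2O2 (1 M NaOH, 30% H2O2) for 3 h at 25 °C. PTCA was quantified by HPLC with 280 nm detection and expressed per mg.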

[4] = test system: Mus musculus; test: Absorbance at 350 nM of a solution of melanosomes obtained by treatment in hot alkali from tumor after ip injection at 90 min of assay as a measure of pigment content of tissue; type: functional
[5] = test system: Mus musculus; test: Absorbance at 350 nM of a solution of melanosomes […] from tumor after ip injection at 30 min of assay as a measure of pigment content of tissue; type: functional
[6] = test system: Mus musculus; test: Specific Incorporation (cpm/mg of melanin) of melanin after isolation from tumor after ip injection at 180 min of assay; type: functional
Procedure, shortened: (§2)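 Mice (female C57Bl/6, s.c. B16 melanoma, two weeks) received 10 μCi [2-14C]TU and were euthanized at the noted times. Tumours were weighed, frozen, homogenized in 1% acetic acid–ethanol (30:70) and centrifuged. Melanosomal melanin was purified on a sucrose density gradient, dried to constant weight, and radioactivity was expressed as cpm/mg melanin.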

[7] = species on record: Mus musculus; test: HPCL quantitation of resulting degradation product, pyrrole-2,3,5-tricarboxylic acid (PTCA) content after tumor isolation at 180 min of assay; type: functional, organism-based; procedure, shortened: as §1
[8] = species on record: Mus musculus; test: HPCL quantitation of resulting degradation product, pyrrole-2,3,5-tricarboxylic acid (PTCA) content after tumor isolation at 90 min of assay; type: functional, organism-based; procedure, shortened: as §1
[9] = test system: Mus musculus; test: Specific Incorporation (cpm/mg of melanin) of melanin after isolation from tumor after ip injection at 90 min of assay; type: functional; procedure, shortened: as §2
[10] = species on record: Mus musculus; test: HPCL quantitation of resulting degradation product, pyrrole-2,3,5-tricarboxylic acid (PTCA) content after tumor isolation at 0 min of assay; type: functional, organism-based; procedure, shortened: as §1
[11] = test system: Mus musculus; test: Specific Incorporation (cpm/mg of melanin) of melanin after isolation from tumor after ip injection at 30 min of assay; type: functional; procedure, shortened: as §2

Structure (SMILES): O=c1cc[nH]c(=S)[nH]1 [THIOURACIL]
- Activity [1]: 0.071
- Activity [2]: 0.043
- Concentration [3]: 493 ng/mg
- Activity [4]: 0.036
- Activity [5]: 0.032
- Specific incorporation [6]: 2300 c.p.m. (mg of melanin)-1
- Concentration [7]: 589 ng/mg
- Concentration [8]: 560 ng/mg
- Specific incorporation [9]: 2600 c.p.m. (mg of melanin)-1
- Concentration [10]: 1120 ng/mg
- Specific incorporation [11]: 2500 c.p.m. (mg of melanin)-1
